# An excerpt weighted towards active compounds, which were near 5.1% of everything screened.
# STAT3 activator: activators of IL-6 induced STAT3 signaling; U3A cells, IL-6 STAT3-luciferase reporter, luminescence; 100% = signal with IL-6 EC80 alone; AID 871; activation (% of control), % at 5.6 µM; 0.91% of 190,000 active;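 active = activation above the screen-wide mean of compound activation plus 3 SD, cut at about 130% in these data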;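 note: 0% = background luminescence of wells with medium and substrate only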
#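 Detection: reporter luminescence signal / Assay system: STAT1-lacking human U3A cells, STAT3 luciferase reporter / Incubation: compound pre-incubation 1 h before IL-6, then 6 h stimulation at 37 °C / Control set: IL-6-only high control / Read-out: % activation relative to IL-6 control / Probe or stimulus: Interleukin-6, 33 ng/mL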
# STAT1 blocker: STAT1 signaling inhibition; AID 920; inhibition, % at 5.5 µM; 0.35% of 200,000 active; NIH 3T3 STAT1-luciferase reporter, IFN-gamma, luminescence;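 active = inhibition above a set limit, the mean inhibition across all tested compounds plus 3 SD, cut at about 34% in these data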;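 note: 0% = IFN-gamma with DMSO and 100% = IFN-gamma with 300 µM nifuroxazide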
# APP 5'UTR act: activates APP 5'UTR luciferase reporter; SH-SY5Y APP 5'UTR luciferase reporter, luminescence; zero percent = DMSO vehicle wells; activation, % at 2 µM; 1% of 190,000 active; AID 1276;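 active = activation above a set limit, based on mean plus 3 SD of controls, cut at about 140% in these data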
# NF-kB neuron act: NF-kB expression increase, human neuronal cells; NF-kB reporter expression; active compounds read high; fold change at 12.5 µM; 1.6% of 190,000 active; in the data active = fold change above about 3.3
# STAT1 act: activators of IFN-gamma induced STAT1 signaling. 2.6% of 200,000 active. AID 932. activation (% of control), % at 5.5 µM. NIH 3T3 STAT1-luciferase reporter, luminescence; 100% = IFN-gamma alone, no compound;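 active = activation above the screen-wide mean activation plus 3 SD, cut at about 130% in these data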;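 note: raw ratio to IFN-gamma control signal so 100% means no change and 0% no light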
# STAT3 blocker: STAT3 signaling inhibition | U3A cells, IL-6 STAT3-luciferase reporter, luminescence; host cell line lacks STAT1 | inhibition, % at 5.5 µM | 0.89% of 190,000 active | AID 862;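 active = inhibition above the mean inhibition across all screened compounds plus 3 SD, cut at about 44% in these data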;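 note: 0% = DMSO only wells and 100% = 100 µM nifuroxazide control wells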
# The depositor's hits bear a star; . = not tested or not shown.
SMILES,STAT3 activator,STAT1 blocker,APP 5'UTR act,NF-kB neuron act,STAT1 act,STAT3 blocker
C/C(=N\NC(=O)c1nn(C)cc1Br)c1cccc(NC(=O)c2ccncc2)c1,100,-47,33,1.1,141*,0
O=C(CCc1ccc(S(=O)(=O)NCc2ccccc2)cc1)NCC1CCCO1 (configuration not stated),94,-6,9,0.91,105,10
CC(=O)Nc1ccc(SCC(=O)c2cc(C)n(Cc3cccs3)c2C)cc1,25,48*,112,0.32,57,95*
COCCCNC(=O)c1ccc(CN2CCc3ccccc3C2)cc1,98,1,6,1.2,98,5
C/C(=N\NC(=O)c1ccc(Br)cc1)c1cccc(NC(=O)c2cccnc2)c1,103,-13,15,0.96,110,7
COc1ccc(-n2nc3ccccc3n2)cc1,109,-18,11,1.5,116,-8
COc1ccc(S(=O)(=O)N2CCCCCC2)cc1N(C)S(=O)(=O)c1ccc(C)cc1,86,8,2,0.54,92,20
COc1ccc(-c2nc3nc(C)cc(C)n3n2)cc1,111,-29,.,1.5,129*,-10
Cc1noc(C)c1N=Nc1ccccc1C(=O)O,103,-1,17,0.91,102,2
NC(=O)NNC1=Nc2cccc3cccc1c23,79,1,5,0.99,98,29
CCOc1ncccc1C(=O)OCC(=O)c1cc(C)n(Cc2ccco2)c1C,99,-20,164*,4.6*,118,6
CCCCn1nnc(NC(=S)NC(=O)c2ccc(-c3cccc(Cl)c3Cl)o2)n1,89,5,-7,1.1,96,8
CC1(C)CNc2cc([N+](=O)[O-])ccc2S1,99,-10,-26,1.6,109,5
Cc1nc(NC(=O)CC(C)C)sc1-c1csc(Nc2ccc(Cl)cc2Cl)n1,105,-9,2,0.98,108,0
Cn1c(COc2ccc(Br)cc2)nnc1SC1CCc2ccccc2C1=O (configuration not stated),133*,3,2,0.85,98,-42
O=C(NC1=NCCS1)c1ccc([N+](=O)[O-])cc1Cl,97,-5,4,1.4,104,9
CCC(C)(C(=O)NC1CCCC1)N(C(=O)CNC(=O)c1ccccc1)c1c(C)n(C)n(-c2ccccc2)c1=O (configuration not stated),95,6,-4,0.93,94,8
COc1ccc(-c2cnn3c(N)c(S(=O)(=O)C(C)(C)C)cnc23)cc1,116,-9,4,6.4*,108,-13
O=C(NCC1CCCO1)c1ccc2nc(N3CCCCC3)sc2c1 (configuration not stated),116,-31,48,2.3,130*,-20
CCOc1ccc2c(c1)C(N(CCN1CCOCC1)C(=O)Nc1ccccc1)CC(C)(C)O2 (configuration not stated),97,0,20,0.97,99,6
CNC(=O)c1c(C)noc1C,101,-2,5,1.2,101,2
Cc1ccc(N=Cc2sc(O)c3ccccc23)c(C)c1,92,-53,12,1.3,147*,13
COCCNC(=O)c1ccccc1NC(=O)CSc1ccc(C)cc1,99,-8,8,0.78,105,7
COc1ccc(N/C=C\C(=O)c2ccc(C)cc2)cc1OC,99,-49,17,2.6,143*,8
Cc1c(NC(=O)COC(=O)c2cc(-c3ccc(-c4ccccc4)cc3)nc3ccccc23)c(=O)n(-c2ccccc2)n1C,105,-51,100,4.1*,146*,-11
SMILES,STAT3 activator,STAT1 blocker,APP 5'UTR act,NF-kB neuron act,STAT1 act,STAT3 blocker
O=C(CN1CCN(c2ccccc2O)CC1)NC(=O)NCc1ccco1,105,-2,-5,1.1,102,-10
CCOC(=O)C(Nc1ccc2ccccc2c1)C(=O)OCC,136*,6,17,0.81,94,-41
COc1ccc2nc(NC(=O)C3CCCO3)sc2c1 (configuration not stated),81,-56,138*,3.5*,150*,31
O=C(c1cccs1)N1CCN=C1SCc1ccccc1F,81,-1,-4,1.3,100,29
Cc1cc(C(=O)CSc2nncn2C)c(C)n1-c1ccccc1,72,4,122,4.2*,96,37
Cc1cccc(/C(N)=N/OC(=O)N2c3ccccc3Sc3ccccc32)c1,86,-3,13,1.4,102,27
C=CCNC(=O)CC(=O)N/N=C/c1cccs1,98,-5,37,1.2,104,7
CC(C)(C)NC(=O)C(c1ccc(O)cc1)N(C(=O)CCC(=O)Nc1nccs1)c1ccc(F)cc1 (configuration not stated),104,-2,1,0.52,101,-2
O=c1c(-c2nn[nH]n2)coc2ccc(Cl)cc12,90,1,-1,0.87,98,20
CN(C)c1ccc(N2CN=C3SCC(=O)N3C2)cc1,128,-67,136*,0.58,160*,-31
O=S(=O)(Cc1cc(-c2ccccc2Cl)no1)c1ccccc1,103,-39,68,0.98,132*,1
CC(=O)c1cc(N2CCC(C(=O)O)CC2)ccc1[N+](=O)[O-],93,-4,6,1.1,104,13
CN(C)c1cccc(C(=O)Nc2cccc(F)c2)c1,100,-34,67,3,132*,3
Cc1ccc2oc(-c3cccc(NC(=O)C4CCCO4)c3)nc2c1 (configuration not stated),110,-43,56,4*,140*,-9
CCO/C(C)=C1\C(=O)Nc2ccccc21,101,20,-12,1,81,3
Nc1ccc(C(=O)OCc2nc3cc4ccccc4cc3[nH]2)cc1,100,-17,-4,1.5,114,4
Cc1ccc(OCC(=O)O/N=C(\N)c2cccnc2)cc1,95,-18,39,1.6,117,13
COc1ccc2cc(N=Cc3nc(-c4ccc(C)cc4)oc3O)cnc2c1,95,0,3,1,100,10
Cc1ccc(N=Nc2c(O)n(CN3CCOCC3)c3ccccc23)cc1,137*,-70,167*,2.9,163*,-39
Nc1nc(SCn2nnc3ccccc3c2=O)n[nH]1,101,2,15,1.2,99,1
CCN(CC)c1ccc(NC(=O)c2ccc(Br)o2)cc1,108,-33,178*,7*,133*,-2
CN1CCN(CC(=O)N2c3ccccc3C(C)(c3ccc(Cl)cc3)CC2(C)C)CC1 (configuration not stated),107,-3,-3,2.4,102,-1
COc1cccc(NC(=S)N(CCN(C)C)Cc2cccs2)c1,103,-8,5,5.8*,105,-2
CCC1(C)N=C(c2ccc3c(c2)OCO3)CC(c2ccccc2O)N1 (configuration not stated),144*,7,71,2.2,93,-44
CCOC(=O)c1c(NC(=O)CSc2nnc(-c3c[nH]c4ccccc34)n2CCOC)sc2c1CCCCC2,109,4,-11,0.56,96,-11
O=C(O)c1cc(N/N=C/c2ccc3c(c2)OCCO3)ccc1Cl,120,48*,82,5.5*,58,-28
COc1ccccc1CNC(=O)CSc1ccsc1[N+](=O)[O-],109,-41,60,2.5,137*,-9
